Assay: Toxicity liver stage against HepG2, at 10uM
Format: cell-based
Design: test concentration 10 uM, cell line HepG2-A16-CD81EGFP
Conditions: human, HepG2-A16-CD81EGFP cells; read-out: INHIBITION
Summary of the method: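 Uninfected HepG2-A16-CD81EGFP cells, 3 × 10^3 per well, 1536-well, plated on prespotted compound at 10 μM final, parasite-free screening media added to match infected plates; puromycin 10 μM positive, DMSO 0.5% negative; run in parallel with 48 h PbLuc assay at 37 °C, 5% CO2; viability by CellTiter-Glo luminescence, normalized to controls.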
Compound `O=C(CN1CCN(C(=O)c2ccccc2)CC1)Nc1ccc(Br)cn1` has a cytotoxicity at 10 µM of 14.1%. Compound `CCN1Cc2cc(F)ccc2N(CC(O)C(F)(F)F)CCC1=O` (stereo unspecified) has a cytotoxicity at 10 µM of -3.4%. For `CCOCC(=O)NCC(Cc1cccc(F)c1)n1cccc1` (stereo unspecified), the cytotoxicity at 10 µM was -6.22%. Compound `Cn1c(C(F)(F)F)nn(CCNC(=O)Nc2ccccc2F)c1=O` has a cytotoxicity at 10 µM of -2.59%. `CN(c1ncc(C(=O)Nc2ccccc2)c(N)n1)C1CCCCC1` gave a cytotoxicity at 10 µM of -6.21%. With `COc1ccc(CC2CN(Cc3cncn3C)CCO2)cc1` (stereo unspecified) the cytotoxicity at 10 µM was 0.328%. Work on `O=C(O)COc1ccccc1CN1CCCC1c1cnccn1` (stereo unspecified) yielded a cytotoxicity at 10 µM of 22%. In the case of `O=C(CC1CCCCC1)N1CCC(c2ncc3c(n2)CCNC3)CC1`, the cytotoxicity at 10 µM was -8.21%. For `Cn1cc(CN2CC[C@H](O)[C@@H](n3ccc(=O)[nH]c3=O)CC2)cn1`, the cytotoxicity at 10 µM was 20.4%. Work on `O=C(C1CC1)N1CCCC(c2nc(O)cc(-c3ccncc3)n2)C1` (stereo unspecified) yielded a cytotoxicity at 10 µM of 31.2%. In the case of `Cc1noc2nc(C3CCN(Cc4ccccn4)CC3)cc(C(F)F)c12`, the cytotoxicity at 10 µM was -13%. Compound `CCc1cc(O)nc(C2CCCN(Cc3ccncc3)C2)n1` (stereo unspecified) has a cytotoxicity at 10 µM of -7.05%. With `CNS(=O)(=O)CCCN1CCN(C(C#N)c2ccccc2)CC1` (stereo unspecified) the cytotoxicity at 10 µM was 7.7%. Work on `COC(=O)CC1CCCCN1CC(=O)Nc1cc(F)ccc1F` (stereo unspecified) yielded a cytotoxicity at 10 µM of 6.55%. `CC(c1ccccc1)N(C)C(=O)CN1CCN(c2cnccn2)CC1` (stereo unspecified) gave a cytotoxicity at 10 µM of 3.96%. `Cc1nc(C)n(CC2CCCCN2CCCN2CCCC2=O)n1` (stereo unspecified) gave a cytotoxicity at 10 µM of -2.35%. `CN(CCS(C)(=O)=O)C1CCCN(Cc2noc(C3CC3)n2)C1` (stereo unspecified) gave a cytotoxicity at 10 µM of 14.6%. In the case of `CC(C)(C)c1nc(CC(=O)NC2CCN(C3CC3)C2)cs1` (stereo unspecified), the cytotoxicity at 10 µM was -9.25%. `CCC(Nc1nnnn1-c1ccccc1)C(=O)NC1CCSCC1` (stereo unspecified) gave a cytotoxicity at 10 µM of -16%. Compound `O=S(=O)(NCC1CCN(CCN2CCOCC2)C1)c1ccccc1F` (stereo unspecified) has a cytotoxicity at 10 µM of -57.9%. Work on `CCSc1cncc(N2CCC(C(=O)Nc3ccccn3)CC2)n1` yielded a cytotoxicity at 10 µM of 26.3%. In the case of `CC1c2ncc(COCC3CCOCC3)n2CCN1C(=O)c1ccco1` (stereo unspecified), the cytotoxicity at 10 µM was -0.882%. With `Cc1ncc(-c2ccnc(N[C@@H](C)CO)n2)c(C2CCCCC2)n1` the cytotoxicity at 10 µM was -20.7%. `CCN1CCCC(C)(C(=O)NCc2nccn2Cc2ccccc2)C1` (stereo unspecified) showed a cytotoxicity at 10 µM of 4.69%. Compound `O=C(c1cnc(C2CC2)nc1)N1CCC(N2CCC(O)CC2)CC1` has a cytotoxicity at 10 µM of 2.33%. `Cc1nn(C)cc1-c1ccnc(N2CCSCC2)n1` showed a cytotoxicity at 10 µM of 3.47%. In the case of `CCOc1ccc(CN2CC[C@](C)(O)C(C)(C)C2)cn1`, the cytotoxicity at 10 µM was 5.88%. In the case of `CNC(=O)c1ccnc(N2CCCC(COc3cccc(C)c3)C2)c1` (stereo unspecified), the cytotoxicity at 10 µM was 7.68%. With `CC(C)=CCCN1CCN(C)C2(CCC(=O)N(C)CC2)C1` (stereo unspecified) the cytotoxicity at 10 µM was -54%. `Cc1nccc(-c2cccc(-c3ccn(CC4CCNC4)n3)c2)n1` (stereo unspecified) gave a cytotoxicity at 10 µM of 10.7%. For `COCCC1(C(=O)O)CCCN(C(=O)c2cnc3c(c2)CCCC3)C1` (stereo unspecified), the cytotoxicity at 10 µM was -44.5%. For `O=c1cc(N2CCCC2)cnn1Cc1noc(C2CCCO2)n1` (stereo unspecified), the cytotoxicity at 10 µM was -59.8%. In the case of `Cc1ccc(-c2ccnc(N(C)CC3CCCO3)n2)c(C)n1` (stereo unspecified), the cytotoxicity at 10 µM was -2.59%. For `O=S(=O)(c1c(Cl)nc2sccn12)N1CCC2(CCNCC2)C1`, the cytotoxicity at 10 µM was 6.11%. Work on `O=C(O)[C@@H]1CN(Cc2nc3ncccn3n2)C[C@H]1c1cccc(F)c1` yielded a cytotoxicity at 10 µM of -10.6%. For `CC(C)=CCC1(C(=O)O)CCCN(c2ccnc(C)n2)C1` (stereo unspecified), the cytotoxicity at 10 µM was -0.842%. `Cc1cnn(C2CCCN(C(=O)c3ccc(-n4cnnn4)cc3)C2)c1` (stereo unspecified) gave a cytotoxicity at 10 µM of -4.57%. For `Cc1cc(C)cc(C2(C(=O)NC(C)Cn3ccnc3)CC2)c1` (stereo unspecified), the cytotoxicity at 10 µM was -8.26%. `Cc1cnc(NC(=O)c2ccc(-n3ncc(C#N)c3N)cc2)s1` gave a cytotoxicity at 10 µM of 5.88%. In the case of `CCOCc1ccc(CNC2=NCCCN2)cc1`, the cytotoxicity at 10 µM was -51.5%. Work on `COCC1c2c(cnn2CC2CC2)CCN1Cc1cc(C)on1` (stereo unspecified) yielded a cytotoxicity at 10 µM of 5.5%. `O=C1NCCN(CC2CC2)C12CCN(Cc1ccccc1)CC2` gave a cytotoxicity at 10 µM of -78.7%. In the case of `Fc1cnc(N2CCn3cc(CNc4ccccn4)nc3C2)nc1`, the cytotoxicity at 10 µM was -0.665%. `CCc1cnc(N2CCC3(CC2)CN(c2cccnc2)C(=O)CO3)nc1` gave a cytotoxicity at 10 µM of 7.18%. In the case of `Cc1nc(C2(O)CCCNCC2)sc1CCOc1ccc(F)cc1` (stereo unspecified), the cytotoxicity at 10 µM was -15.8%. With `CC(=O)Nc1c(C)noc1C=Cc1ccc(S(=O)(=O)NC2CC2)cc1` the cytotoxicity at 10 µM was 0.54%.

From ChEMBL document CHEMBL4513216, “Probing the Open Global Health Chemical Diversity Library for Multistage-Active Starting Points for Next-Generation Antimalarials” (ACS Infect Dis, 2020)
